Drawing on ChEMBL document CHEMBL4699650, “SAR Investigation and Discovery of Water-Soluble 1-Methyl-1,4-dihydroindeno[1,2-c]pyrazoles as Potent Tubulin Polymerization Inhibitors” (J Med Chem, 2020), this text covers Activity and GI50 for one molecule.

Series [1] deals with HepG2. Nature of the series: Induction of cell cycle arrest in human HepG2 cells assessed as accumulation in S phase at 5 nM incubated for 24 hrs by propidium iodide staining based flow cytometry (reference value: 26.65%). The class given is functional.
The nature of series [2]: Toxicity in Balb/c nude mouse xenografted with human HepG2 cells assessed as change in body weight at 10 mg/kg, iv administered every 2 days for 21 days (reference value: 7.8 % ). The format is organism-based. The note with it: in vivo, 504 h, time 21 day.
Series [3] deals with HepG2. Nature of the series: Induction of apoptosis in human HepG2 cells assessed as live cells at 20 nM incubated for 24 hrs by Annexin V-PE and 7-AAD staining based flow cytometry (reference value: 93.2%). The class given is functional. The procedure, abridged:
(§1)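 HepG2 cells seeded at 3 × 10⁵ cells/well, adhered overnight, exposed at 5, 10 or 20 nM for 12 or 24 h. Harvested into Annexin V binding buffer and stained with annexin V-PE and 7-AAD for 15 min at room temperature in the dark, then analysed by flow cytometry. Gates: live (−/−), early apoptotic (+/−), late apoptotic (+/+), necrotic (−/+).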

The nature of series [4]: Antiproliferation activity against human A549/Taxol cells assessed as cell growth inhibition measured after 72 hrs by MTT assay. The class given is functional. A digest of the protocol: (§2)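 Cells grown in RPMI-1640 with 10% FBS at 37 °C, 5% CO2, seeded at 4−7 × 10³ cells/well and left to adhere overnight. Exposed to a range of concentrations for 72 h, then MTT (2.5 mg/mL stock) added for 4 h. Formazan dissolved in DMSO and absorbance read at 570 nm. GI50 taken as the concentration giving 50% growth inhibition, reported as mean ± SD of at least three independent experiments.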

In series [5] the test system is HepG2. The experiment in a line: Induction of apoptosis in human HepG2 cells assessed as necrotic cells at 20 nM incubated for 24 hrs by Annexin V-PE and 7-AAD staining based flow cytometry (reference value: 0.34 %). The format is functional. The procedure, abridged: as §1
Series [6] has as its system HepG2. Nature of the series: Induction of apoptosis in human HepG2 cells assessed as live cells at 10 nM incubated for 12 hrs by Annexin V-PE and 7-AAD staining based flow cytometry (reference value: 92.1%). The format is functional. The procedure, abridged:
as §1

The subject of series [7] is HepG2. Nature of the series: Induction of apoptosis in human HepG2 cells assessed as late apoptotic cells at 10 nM incubated for 12 hrs by Annexin V-PE and 7-AAD staining based flow cytometry (reference value: 2.79%). The class given is functional. The procedure, abridged: as §1
Series [8] concerns HepG2. The experiment in a line: Induction of apoptosis in human HepG2 cells assessed as live cells at 5 nM incubated for 24 hrs by Annexin V-PE and 7-AAD staining based flow cytometry (reference value: 93.2%). The format is functional. A digest of the protocol:
as §1

The test system of series [9] is HepG2. Nature of the series: Induction of apoptosis in human HepG2 cells assessed as live cells at 20 nM incubated for 12 hrs by Annexin V-PE and 7-AAD staining based flow cytometry (reference value: 92.1%). The class given is functional. A digest of the protocol: as §1
The test system of series [10] is HepG2. The experiment in a line: Induction of apoptosis in human HepG2 cells assessed as early apoptotic cells at 5 nM incubated for 12 hrs by Annexin V-PE and 7-AAD staining based flow cytometry (reference value: 4.52%). The format is functional. The procedure, abridged:
as §1

A short description of series [11]: Toxicity in Balb/c nude mouse xenografted with human HepG2 cells assessed as adverse signs at 5 to 10 mg/kg, iv administered every 2 days for 21 days. The note with it: in vivo, 504 h, dose 5-10 mg/kg, time 21 day. The format is organism-based.
Series [12] deals with HepG2. The experiment in a line: Induction of apoptosis in human HepG2 cells assessed as early apoptotic cells at 5 nM incubated for 24 hrs by Annexin V-PE and 7-AAD staining based flow cytometry (reference value: 4.16 %). The format is functional. A digest of the protocol: as §1
In series [13] the test system is HepG2. Nature of the series: Antitumor activity against human HepG2 cells xenografted in iv dosed Balb/c nude mouse assessed as tumor growth inhibition administered every 2 days for 21 days. The class given is functional, organism-based. The note with it: time 21.0 day. The procedure, abridged: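 Nude mice received 200 μL PBS containing HepG2 at 1 × 10⁷ cells/mL subcutaneously in the right armpit. Randomised at 90 mm³ tumour volume, five per group. Compound given iv as a 2.0 mg/mL solution in distilled water, 5 or 10 mg/kg every two days for 21 days, with a water vehicle group. Tumour volume (L × W²/2) and body weight recorded every 3 days. Inhibition = (1 − RTV treated/RTV vehicle) × 100%.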

Another series relates to A549. Nature of the series: Antiproliferation activity against human A549 cells assessed as cell growth inhibition measured after 72 hrs by MTT assay. The class given is functional. The procedure, abridged:
as §2

Series [14] in a line: Toxicity in Balb/c nude mouse xenografted with human HepG2 cells assessed as adverse signs at 25 mg/kg, po qd administered for 21 days. The note with it: in vivo, 504 h, time 21 day. The class given is organism-based. A digest of the protocol: (§3)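 Nude mice received 200 μL PBS with HepG2 cells (1 × 10⁷ cells/mL) subcutaneously in the right armpit. At 90 mm³ tumour volume, randomized to 5 per group. Dosed 25 mg/kg as a 2.5 mg/mL distilled-water solution, intragastric once daily for 21 days; distilled water as vehicle. Body weight recorded every 3 days; change given as initial vs end weight.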

Series [15] in a line: Toxicity in Balb/c nude mouse xenografted with human HepG2 cells assessed as change in body weight at 25 mg/kg, po qd administered for 21 days measured at 3 days interval during compound dosing (reference value: - 17.2 % ). The class given is organism-based. The note with it: in vivo, 504 h, time 21 day. The procedure, abridged:
as §3

Consider `CCOc1cccc(Nc2nn(C)c3c2Cc2cc(OCC)c(OCCCN)cc2-3)c1`, for which the Activity with HepG2 [1] is listed as 30.66%; in series [2], 6.9%; in the series with HepG2 [3], 50.2%; with HepG2 [5], 0.71%; in the series on HepG2 [6], 85.2%; in the series with HepG2 [7], 4.39%. Besides, the Activity is 85.6% with HepG2 [8]; 77.7% in the series on HepG2 [9]; 5.66% in the series with HepG2 [10]; “Non-Toxic” in [11]; 9.75% in the series with HepG2 [12]; “Dose-dependent effect” in the series on HepG2 [13]. In addition, the Activity entry in series [14] is on record as “Non-Toxic”; in [15], -18.5%. Besides, the GI50 in [4] was found to be 14.7 nM; in the series on A549, 3.7 nM.
